We go through four molecules from ChEMBL document CHEMBL4177543, “Biseokeaniamides A, B, and C, Sterol O-Acyltransferase Inhibitors from an Okeania sp. Marine Cyanobacterium” (J Nat Prod, 2017).

Active and inactive are the calls of the source. No cut-off for these calls is given here. Non-standard residues stand in square brackets, D forms with d. Residues, ends and D or L forms follow the SMILES beside them. *: point of attachment. NMeF = CN[C@@H](Cc1ccccc1)C(=O)O; NMeV = CN[C@H](C(=O)O)C(C)C; Butyryl = CCCC(=O)*; X1 = CN(Cc1nccs1)*

Experiment [1] concerns the target T1, Sterol O-acyltransferase 1 (Chlorocebus aethiops, UniProt O77760).
T1 sequence (O77760 whole entry): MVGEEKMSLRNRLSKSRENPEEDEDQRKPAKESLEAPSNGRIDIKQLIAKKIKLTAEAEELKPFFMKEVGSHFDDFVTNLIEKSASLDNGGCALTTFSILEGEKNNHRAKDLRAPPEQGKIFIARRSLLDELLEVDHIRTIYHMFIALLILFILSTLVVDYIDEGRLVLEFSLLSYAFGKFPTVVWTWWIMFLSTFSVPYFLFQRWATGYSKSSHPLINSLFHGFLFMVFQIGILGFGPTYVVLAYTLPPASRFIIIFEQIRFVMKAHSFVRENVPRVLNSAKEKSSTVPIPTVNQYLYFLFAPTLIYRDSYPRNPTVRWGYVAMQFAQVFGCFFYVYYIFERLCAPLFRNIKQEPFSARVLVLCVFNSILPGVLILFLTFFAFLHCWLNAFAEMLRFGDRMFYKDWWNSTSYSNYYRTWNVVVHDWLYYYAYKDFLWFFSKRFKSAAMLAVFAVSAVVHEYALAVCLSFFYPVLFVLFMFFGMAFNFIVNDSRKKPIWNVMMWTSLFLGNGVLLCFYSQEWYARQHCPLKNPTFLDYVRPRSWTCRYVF
Briefly: Inhibition of African green monkey SOAT1 expressed in CHO cells assessed as reduction in neutral lipid synthesis incubated for 6 hrs using [1-14C]oleic acid by thin-layer chromatography. The class given is cell-based. The method in brief: (§1)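 CHO cells stably expressing monkey SOAT1 or SOAT2 in Ham's F-12 with 10% FBS, plated 1.25 × 10^5 cells/well, recovered overnight, ≥80% confluent. Sample added from 0–1 mg/mL MeOH stocks together with [1-14C]oleic acid (1 nmol) for 6 h at 37 °C. Lipids Bligh–Dyer extracted and separated by TLC; [14C]cholesteryl ester quantified vs control. IC50 from duplicated experiments.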

For experiment [2], the target named is T2, Sterol O-acyltransferase 2 (Chlorocebus aethiops, UniProt O77759).
T2 sequence (O77759 whole entry): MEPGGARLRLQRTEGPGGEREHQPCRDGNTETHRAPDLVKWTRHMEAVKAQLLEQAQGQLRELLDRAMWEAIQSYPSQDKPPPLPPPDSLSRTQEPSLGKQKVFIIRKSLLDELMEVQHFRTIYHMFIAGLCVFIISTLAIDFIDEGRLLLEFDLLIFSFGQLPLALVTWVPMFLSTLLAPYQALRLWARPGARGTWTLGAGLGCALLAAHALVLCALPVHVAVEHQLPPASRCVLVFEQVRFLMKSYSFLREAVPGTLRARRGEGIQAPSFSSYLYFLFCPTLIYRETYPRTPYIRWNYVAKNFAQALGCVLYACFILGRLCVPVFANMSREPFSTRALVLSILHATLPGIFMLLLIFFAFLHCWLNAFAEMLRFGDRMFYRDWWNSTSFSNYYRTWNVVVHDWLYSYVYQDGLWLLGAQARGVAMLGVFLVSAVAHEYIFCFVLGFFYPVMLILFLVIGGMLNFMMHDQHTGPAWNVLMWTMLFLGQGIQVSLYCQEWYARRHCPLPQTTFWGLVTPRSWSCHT
In words: Inhibition of African green monkey SOAT2 expressed in CHO cells assessed as reduction in neutral lipid synthesis incubated for 6 hrs using [1-14C]oleic acid by thin-layer chromatography. The class given is cell-based. The method in brief:
as §1

Experiment [3] concerns the target T1, Sterol O-acyltransferase 1. Briefly: Inhibition of African green monkey SOAT1 expressed in CHO cell microsomal fractions assessed as reduction in neutral lipid synthesis incubated for 5 mins using [1-14C]oleoyl-CoA by thin-layer chromatography.
The target of experiment [4] is T2, Sterol O-acyltransferase 2. Briefly: Inhibition of African green monkey SOAT2 expressed in CHO cell microsomal fractions assessed as reduction in neutral lipid synthesis incubated for 5 mins using [1-14C]oleoyl-CoA by thin-layer chromatography.
Experiment [5] has as its system HeLa. Briefly: Growth inhibition of human HeLa cells incubated for 72 hrs by MTT assay. The format is functional, cell-based. The method in brief: (§2)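 HeLa (DMEM) or HL60 (RPMI) cells, 10% heat-inactivated FBS, 37 °C, 5% CO2. HeLa seeded 2 × 10^4 cells/well and cultured overnight; HL60 seeded 1 × 10^5 cells/well. Exposed to a range of concentrations for 72 h; proliferation read by MTT; IC50 reported.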

Experiment [6] relates to HL-60. In words: Growth inhibition of human HL60 cells incubated for 72 hrs by MTT assay. The format is functional, cell-based. The note with it: HL-60, 72 h. In outline:
as §2

The test system of experiment [7] is HeLa. Briefly: Induction of apoptosis in human HeLa cells assessed as induction of caspase-3 activation incubated for 24 hrs using Ac-DEVD-pNA as substrate by spectrophotometry. The format is functional, cell-based. In outline: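 Exponentially growing HeLa, 2 × 10^6 cells per 60 mm dish, incubated 12 h at 37 °C, then treated 24 h. Cells washed in cold PBS, lysed by three freeze–thaw cycles plus 15 min on ice, and clarified at 15000g. Lysate incubated with Ac-DEVD-pNA, 37 °C, 4 h; p-nitroaniline read at 405 nm. Activity relative to 1% MeOH control; triplicates; tunicamycin positive control.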

Experiment [8] deals with HeLa. Briefly: Induction of cell killing in human HeLa cells assessed as reduction in cell viability at 1 to 30 uM incubated for 48 hrs by trypan blue dye exclusion method. The format is functional, cell-based. The method in brief:
(§3)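 HeLa seeded 4 × 10^4 cells/well, cultured overnight, then preincubated 30 min with or without 50 μM Z-VAD-FMK. Compound added at various concentrations for 48 h. Cells stained with 0.8 mg/mL trypan blue; viability from counts of stained (dead) cells. Mean ± SD of quadruplicates.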

The test system of experiment [9] is HeLa. In words: Induction of cell killing in human HeLa cells assessed as reduction in cell viability at 1 to 30 uM incubated for 48 hrs in presence of 50 uM Z-VAD-FMK by trypan blue dye exclusion method. The format is functional, cell-based. The method in brief: as §3

For `COc1c([C@H](CC(C)C)OC(C)=O)ccc2c1C(=O)OCc1cc(C)cc(O)c1O2`, the IC50 in [1] was found to be 2.5 µM; in [2], 1.5 µM; in experiment [3], 0.9 µM; in experiment [4], 1.8 µM.

Regarding `CCCC(=O)N[C@H](C(=O)N1CCC[C@H]1C(=O)N(C)[C@@H](Cc1ccccc1)C(=O)N[C@@H](CC(C)C)C(=O)N(C)[C@H](C(=O)N(C)Cc1nccs1)C(C)C)C(C)C` (Butyryl-VP[NMeF]L[NMeV]-X1), the IC50 in [1] was more than 12 µM; in [2], 9.6 µM; in experiment [3], 11 µM; in [5], 43 µM; in [4] it was more than 32 µM; in experiment [6], more than 100 µM.

With `CCCC(=O)N(C)[C@H](C(=O)N1CCC[C@H]1C(=O)N(C)[C@@H](Cc1ccccc1)C(=O)N[C@@H](CC(C)C)C(=O)N[C@H](C(=O)N(C)Cc1nccs1)C(C)C)C(C)C` (Butyryl-[NMeV]P[NMeF]LV-X1), the half-maximal inhibitory concentration (IC50) came out at 6.9 µM in experiment [1]; 2.5 µM in experiment [2]; 6.8 µM in experiment [3]; 4.5 µM in [5]; 9.9 µM in experiment [4]; 19 µM in [6]. Besides, the Activity entry in experiment [7] was “Dose-dependent effect”. Moreover, the result in [8] was Active. In [9], the result was inactive.

Consider `CCCC(=O)N(C)[C@H](C(=O)N1CCC[C@H]1C(=O)N(C)[C@@H](Cc1ccccc1)C(=O)N[C@@H](CC(C)C)C(=O)N(C)[C@H](C(=O)N(C)Cc1nccs1)C(C)C)C(C)C` (Butyryl-[NMeV]P[NMeF]L[NMeV]-X1), for which the 50% inhibitory concentration (IC50) amounted to 1.8 µM in [1]; 1.3 µM in experiment [2]; 1.8 µM in experiment [3]; 29 µM in experiment [5]; 9.6 µM in [4]; 30 µM in experiment [6].
